ATG4B inhibitor – blocks human ATG4B protease cleavage of LC3 substrate; 340,000 tested, 0.51% active; ATG4B cleavage of LC3-PLA2, NBD-HPC fluorescence, 1 h; Q9Y4P1; inhibition, % at 8.33 µM; in the data active means inhibition above about 40%
CSN deneddyl inh – CSN deneddylation inhibition | 360,000 tested, 0.38% active | AID 651999 | Q92905 | inhibition, % at 12.5 µM | Purified CSN, SCF-Nedd8-OG deneddylation, fluorescence polarization;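 active means pattern-corrected inhibition above about 35%, with an unprinted fluorescence ratio check between 0.5 and 1.5, limit read from the data, passing the limit was not always enough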
Target sequence (Q92905 whole entry, looked up, one chain of several): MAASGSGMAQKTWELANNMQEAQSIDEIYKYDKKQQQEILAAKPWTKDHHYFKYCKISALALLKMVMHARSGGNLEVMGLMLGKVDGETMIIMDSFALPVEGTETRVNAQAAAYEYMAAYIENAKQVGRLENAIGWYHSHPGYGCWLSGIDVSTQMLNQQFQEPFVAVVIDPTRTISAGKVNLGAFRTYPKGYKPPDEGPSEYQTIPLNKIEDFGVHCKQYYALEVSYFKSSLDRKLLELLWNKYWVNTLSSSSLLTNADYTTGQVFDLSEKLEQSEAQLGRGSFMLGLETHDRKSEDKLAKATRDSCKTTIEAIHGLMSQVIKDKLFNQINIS
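test system = HEK293T-derived human Csn5 enzyme | amount = 0.24 nM Csn5 enzyme, final concentration | medium = Tris/NaCl/DTT buffer, pH 7.5 | schedule = 90 min reaction at room temperature | signal = FP | evaluation = inhibition of Csn5 cleavage, % | compound dosing = single dose of 12.5 µM compound with 0.25% DMSO | probe or stimulus = 10 nM SCFSkp2-Nedd8OG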
MBD2 inh – blocks human MBD2 binding to methylated DNA. 370,000 tested, 0.31% active. AID 686964. inhibition, % at 4.4 µM. TR-FRET, MBD2 binding to methylated oligonucleotide; in the data active means inhibition above about 13%
UHRF1 binding – human UHRF1 methylated DNA binding inhibitors; Q96T88; UHRF1 binding to methylated oligo, TR-FRET; inhibition, % at 4.4 µM; 370,000 tested, 0.75% active; AID 687016; in the data active means inhibition above about 21%;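 further: UHRF1 SRA domain binding a hemimethylated CpG hairpin DNA probe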
rCAG RNA binder – molecules binding r(CAG) RNA repeats. r(CAG) RNA repeat, TO-PRO-1 dye displacement fluorescence. inhibition, % at 3 µM. 370,000 tested, 1.3% active. AID 651821;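 active means inhibition above the plate cutoff, the mean of all test compounds on that plate plus 3 SD, cut at about 35% in these data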;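 further: higher means more dye released from RNA so lower well fluorescence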
LEDGF integ inh – blocks HIV-1 LEDGF/p75-dependent DNA integration; 370,000 tested, 0.64% active; AID 743269; TR-FRET IN-LEDGF/p75 DNA integration, Eu/Cy5; inhibition, % at 3.7 µM;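 active means inhibition above the screen-wide mean plus 3 SD, cut at about 13% in these data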;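 further: signal is the Cy5 over europium emission ratio at 671 and 618 nm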
Hits are given with their value; - = inactive; . = no result shown; ! = not confirmed by another sample. In the library only some 3.1% were active in any assay of this set; here they are far more common.

SMILES	ATG4B inhibitor	CSN deneddyl inh	MBD2 inh	UHRF1 binding	rCAG RNA binder	LEDGF integ inh
COc1ccc(/C=C2\SC(N)=NC2=O)cc1	-	-	-	-	-	-
OC(COC(c1ccccc1)c1ccccc1)CN1CCN(c2ccccn2)CC1 (stereo unspecified)	-	-	-	23	-	-
CC(C)c1ccc(/C=c2\sc3n(c2=O)C(N)=C(C#N)C(c2ccc(C(C)C)cc2)C=3C(N)=O)cc1 (stereo unspecified)	-	-	-	-	-	-
CN1CCN(S(=O)(=O)c2cc(C(F)(F)F)ccc2Cl)CC1	-	-	-	31	-	-
CCN(CC(=O)Nc1ccc(OC)cc1)C(=O)c1ccc(NS(=O)(=O)c2ccc(C(C)=O)cc2)cc1	-	-	-	23.2	-	-
CCOC(=O)C1CCCN(C2=NC(=O)/C(=C/c3ccc(OC)cc3)S2)C1 (stereo unspecified)	-	-	-	-	-	-
CCN(CC)S(=O)(=O)c1ccc(Cl)c(C(=O)Nc2cc(C)nn2-c2ccccc2)c1	-	-	-	65	-	-
CC1(C)CC(=O)N(CC(=O)N2CCN(Cc3ccccc3)CC2)c2ccccc2S1(=O)=O	.	.	-	-	-	-
COc1cc2c(cc1/C=C1/NC(=O)N(CC(=O)Nc3ccccc3)C1=O)OCO2	-	-	-	-	-	-
COc1ccc(NS(=O)(=O)c2ccc(NN=Cc3ccc(C(=O)O)cc3)c([N+](=O)[O-])c2)cc1	.	.	-	-	-	-
COC(=O)C1=C(C)N(C2CCCCC2)C(=O)/C1=C\c1cccs1	-	-	-	53	-	-
Cc1nn(-c2ccccc2)c(C)c1C=NNC(=O)CSc1nc2ccccc2n1C	.	.	-	-	-	-
CCC(Sc1nc(-c2ccccc2)c(C#N)c(=O)[nH]1)C(=O)Nc1cc(C)on1 (stereo unspecified)	-	-	-	-	50	-
COc1ccc(Cl)cc1Cn1c(C)c(C(=O)NCc2ccc3c(c2)OCCO3)sc1=O	.	-	-	43	-	-
Cc1ccc(S(=O)(=O)N2CCCc3nc(-c4ccccc4)ccc32)cc1	.	.	-	-	-	-
Cc1c(S(=O)(=O)N2CCCCC2)c(=O)n(C)c(=O)n1C	-	64	-	-	-	-
CCC(/C=C1\Oc2ccc(OC)cc2N1C)=C\c1sc2ccccc2[n+]1CCCS(=O)(=O)[O-]	-	73.2	-	-	-	-
COc1ccc(CC(=O)Nc2ccc(S(=O)(=O)Nc3cc(OC)nc(OC)n3)cc2)cc1	-	-	-	-	-	-
CC1=C(C(=O)N2CCOCC2)CC(CC(=O)NCc2cccc3ccccc23)C(=O)N1CCCN1CCCC1=O (stereo unspecified)	.	-	-	-	-	-
Cn1nc(-c2ccccc2)cc1NC(=O)Nc1ccccc1F	-	-	-	68	-	-
CCOC(=O)c1c(C)[nH]c(C)c1C(=O)CSc1nc2ccccc2c(=O)n1-c1ccccc1C	-	-	-	21	-	-
O=C(CSc1nnc(-c2ccccc2)n1-c1ccccc1)Nc1cccc2ccccc12	.	.	-	-	-	-
CC1CCN(C(=S)NC(=O)c2ccccc2)CC1	-	-	-	38	-	-
COc1ccc(CNC(=O)c2sc(=O)n(Cc3cc(C(C)=O)ccc3OC)c2C)cc1	.	-	-	22	-	-
Cc1[nH]c2ccccc2c1CN1CCc2ccccc2C1	-	-	14	21	-	-
SMILES	ATG4B inhibitor	CSN deneddyl inh	MBD2 inh	UHRF1 binding	rCAG RNA binder	LEDGF integ inh
COc1ccc2nc(NC(=O)C(NS(=O)(=O)c3cccs3)C(C)C)sc2c1 (stereo unspecified)	-	-	-	-	-	-
O=C(NCc1ccccc1)OCCN1C(=O)CCC12CCC(c1ccc(Cl)cc1)CC2 (stereo unspecified)	.	.	-	-	-	-
Nc1nc(-c2ccccc2)c(N=Nc2ccccc2Cl)s1	-	-	-	-	-	-
C=CCN(C(=O)[C@@H](C1CC1)[C@@H](O)c1ccc(Cl)cc1)c1ccccc1	.	.	-	-	-	-
Cc1cccc(OCC(=O)Nc2ccc3c(C)cc(=O)oc3c2)c1	-	-	-	-	-	-
C/C(Cn1cnc([N+](=O)[O-])n1)=N/NC(=O)COc1ccccc1Cl	-	-	-	24.4	-	-
CCC1(CC)NC(=O)N(CC(=O)OCn2nnc3ccccc3c2=O)C1=O	-	-	-	21	-	-
CCCC#Cc1ccc(CC[C@H]2O[C@H]3CC[C@@H](CO)O[C@H]3C[C@H]2NC(=O)CN2CCOCC2)cc1	.	.	-	-	-	-
Cc1ccc(CN2CCCCC(NC(=O)c3ccccc3)C2=O)cc1 (stereo unspecified)	.	.	-	-	-	-
Cc1ccc(CN2CCCN(Cc3c(F)cccc3Cl)S2(=O)=O)cc1	-	-	-	-	-	-
COc1ccccc1C=NNC(=O)CSc1nc2ccccc2n1Cc1ccc(Cl)cc1	.	.	-	-	-	-
Cc1cccc(NC2=C(C#N)C(=O)NC3(CCCC3)S2)c1	-	-	-	23.6	-	-
Nc1nnc(CC(=O)N/N=C/c2cc([N+](=O)[O-])cc(Br)c2O)s1	-	-	-	-	59	-
Cc1cc(NC(=O)CSc2nc(-c3ccccc3Cl)nc3c2c(=O)n(C)c(=O)n3C)no1	-	-	-	23.4	-	-
O=C(N/N=C/c1cc2c(cc1Cl)OCO2)c1ccncc1	-	-	-	-	-	-
C(C#CCCCCCCCCC[n+]1ccccc1)#CCCCCCCCCC[n+]1ccccc1	-	35!	-	-	-	-
Cc1[nH][nH]c(=O)c1C(c1ccc(-c2ccc(Cl)c(Cl)c2)o1)c1c(C)[nH][nH]c1=O	-	-	-	-	38	-
Cc1ccc(S(=O)(=O)N2CCC(C(=O)Nc3nnc(-c4ccc(F)cc4)s3)CC2)cc1	-	-	-	25	-	-
CSc1ccccc1NC(=O)Cc1ccccc1	-	-	-	23.3	-	-
O=C(O)Cn1c2c(c3ccccc31)CSc1ccc(Cl)cc1-2	-	-	-	-	58.2	-
CC1CN(C(=O)c2cc3c(=O)n4ccccc4nc3n2C)CC(C)O1 (stereo unspecified)	-	-	-	26.6	-	-
CCOC(=O)c1c(C)n(O)c2ccc(Cl)cc2c1=O	-	-	-	25.4	-	-
